# In the library only some 2.1% were active in any assay of this set; here they are far more common.
# aDG glyco up: alpha-DG glycosylation activation; Pro5-aDG cells, alpha-DG glycosylation AlphaScreen (IIH6); 0% Pro5, 100% B10-LARGE cell signal; activation, % at 10 µM; hit rate 0.22% among 360,000; AID 624168;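 active = activation of at least 8% versus controls, or a plate z-score of at least 8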;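 note: Pro5 are CHO cells carrying HIG-tagged alpha-DG that lacks glycosylation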
# UCH37 DUB inh: blocks the human deubiquitinase UCH37. purified proteasome/UCH37, Ub-AMC cleavage fluorescence. inhibition, % (concentration not given with the values). hit rate 0.33% among 330,000;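 active = mean inhibition over replicate wells above about 20%, limit read from the data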;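 note: 0% = compound-free wells with enzyme and 100% = wells lacking proteasome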
# Target sequence (Q9Y5K5 whole entry, looked up): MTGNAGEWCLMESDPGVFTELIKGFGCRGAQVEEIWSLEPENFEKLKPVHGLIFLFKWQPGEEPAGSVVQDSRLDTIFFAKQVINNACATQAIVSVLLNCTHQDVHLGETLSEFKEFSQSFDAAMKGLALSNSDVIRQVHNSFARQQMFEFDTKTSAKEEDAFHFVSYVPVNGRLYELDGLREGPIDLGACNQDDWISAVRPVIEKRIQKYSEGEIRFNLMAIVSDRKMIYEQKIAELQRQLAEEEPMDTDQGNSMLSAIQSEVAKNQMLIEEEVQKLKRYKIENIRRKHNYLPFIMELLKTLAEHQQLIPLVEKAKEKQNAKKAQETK
#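 Material: Human UCH37 enzyme supplied as purified proteasome complex | Schedule: 30 min compound-proteasome preincubation then 25 min substrate reaction, room temperature | Detection: AMC fluorescence from Ub-AMC cleavage, excitation 355 nm, emission 460 nm | Benchmarks: Wells without proteasome as full block, compound-free enzyme plus substrate as uninhibited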
# Beta2AR agonist: human beta-2 adrenergic receptor agonism by FAP; Am2.2-beta2AR cells, FAP receptor internalization, flow cytometry; response, % (test concentration not listed); P07550; hit rate 0.43% among 340,000;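 active = response above a set limit, near 3 SD of response in nonfluorescent compounds, cut at about 42% in these data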
# Target sequence (P07550 whole entry, looked up): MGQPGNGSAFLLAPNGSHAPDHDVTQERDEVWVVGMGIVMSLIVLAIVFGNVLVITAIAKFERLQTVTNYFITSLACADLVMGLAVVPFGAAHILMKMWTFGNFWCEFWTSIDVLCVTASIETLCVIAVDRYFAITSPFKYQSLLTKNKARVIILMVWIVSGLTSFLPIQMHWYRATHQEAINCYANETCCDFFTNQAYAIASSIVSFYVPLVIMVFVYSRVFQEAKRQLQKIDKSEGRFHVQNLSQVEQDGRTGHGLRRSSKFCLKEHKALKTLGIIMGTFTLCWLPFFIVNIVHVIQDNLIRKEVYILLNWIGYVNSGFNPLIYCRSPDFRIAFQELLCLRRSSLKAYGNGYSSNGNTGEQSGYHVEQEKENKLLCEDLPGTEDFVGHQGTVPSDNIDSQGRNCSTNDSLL
# PfGluPho inh: PfG6PD (Plasmodium falciparum) enzyme inhibition; PfGluPho enzyme, NADPH resazurin-diaphorase fluorescence; inhibition, % at 20 µM; hit rate 0.78% among 350,000;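 active = inhibition reaching at least a set limit at 20 µM in the primary screen, cut at about 59% in these data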;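 note: 0% = DMSO wells with substrate and 100% = DMSO wells lacking glucose-6-phosphate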
# Cardio protect: modulators protecting cardiomyocytes from myocardial damage; protection from H2O2 cell death, % at 20 µM; H9c2 cardiomyocytes, H2O2 injury protection, ATPLite, 2 h; hit rate 0.63% among 360,000;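 active = compounds giving at least 50% protection of heart cells from peroxide-induced death in the single-dose screen, raw or plate-pattern-corrected value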;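 note: 0% = DMSO wells with peroxide and 100% = DMSO wells without peroxide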
# HKDC1 inhibitor: blocks human hexokinase HKDC1 activity | Q2TB90 | recombinant HKDC1, G6PDH/diaphorase resazurin coupled fluorescence | inhibition, % at 20 µM | hit rate 0.16% among 340,000;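 active = inhibition above about 35% when tested at 20 µM, limit read from the data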;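 note: plate controls were DMSO wells with enzyme for no effect and DMSO wells lacking enzyme for full effect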
#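 Test system: recombinant HKDC1 (HK5) hexokinase enzyme, produced in-house / Doses: 20 µM test compound, 1% DMSO / Timing: 90 min, room temperature / Detection: G6PDH/diaphorase-coupled fluorescence, 1 mM NADP, 100 µM resazurin, 525/613 nm / Control set: DMSO wells with and without enzyme mix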
# Starred values were filed as active, the others as inactive; i = inactive; nt = no result shown.
SMILES,aDG glyco up,UCH37 DUB inh,Beta2AR agonist,PfGluPho inh,Cardio protect,HKDC1 inhibitor
CCOC(=O)C1=C(C)N(c2ccccc2)C(=O)/C1=C\c1cccs1,-0.1,3.6,91.2*,1.1,4.4,2.8
COc1ccc(-c2nn(-c3ccccc3)cc2/C=N/NC(=O)c2ccc(Br)o2)cc1,0.1,nt,60.9*,-10.2,-32.8,-3.6
COc1ccccc1N1CCN(CC(O)COc2c(OC)cccc2OC)CC1 (stereo not given),0.1,1.2,0.4,3.7,1.7,-2.6
O=C(c1ccco1)N1CCN(C(=O)c2cc(-c3ccncc3)nc3ccc(Br)cc23)CC1,-0.7,3.0,4.9,2.1,53.1*,-0.2
Cc1[nH][nH]c(=O)c1C(c1ccc(O)c(Br)c1)c1c(C)[nH][nH]c1=O,0.0,2.9,-3.2,-7.8,-1.8,2.4
Cc1[nH]n(-c2nc(-c3ccc(Cl)cc3)cs2)c(=O)c1N=Nc1ccc(O)cc1,1.1,nt,13.8,1.2,79.9*,-4.9
COc1cccc(CN2CCN(C(=O)c3cc(-c4cccnc4)nc4ccc(C)cc34)CC2)c1,-0.9,0.1,7.5,5.4,49.8*,-4.3
NC(=S)NN=C1CC(n2nnnc2-c2ccccc2)C2COC1O2 (stereo not given),nt,2.8,nt,nt,nt,nt
COc1cc(/C=C/c2nnc3c4ccccc4ncn23)cc(OC)c1OC,-0.4,-169.6,11.1,6.7,67.5*,-5.5
Cc1cccc(N2C(=O)N3[C@@H]4c5ccccc5OC[C@@H]4[C@@H](c4ccccc4)[C@]3(C)C2=O)c1,0.0,2.4,-8.1,8.7,8.4,1.4
O=C(N/N=C/c1ccccn1)c1[nH]c2ccc([N+](=O)[O-])cc2c1-c1ccccc1,-0.1,nt,0.6,-7.4,84.1*,-2.5
CCN(CC)c1ccc(C=NN(c2ccccc2)c2ccccc2)c(O)c1,nt,2.9,nt,nt,nt,nt
CCCN1C(=O)/C(=C/c2c(N3CCNC(=O)C3CC(=O)OCC)nc3c(C)cccn3c2=O)SC1=S (stereo not given),-0.3,12.4,i,59.9*,63.4*,12.2
Cc1nc(NC(=O)c2cc3c(C)nn(-c4ccccc4)c3s2)sc1C(=O)Nc1ccccc1,-0.2,-140.2,-3.0,-10.9,64.5*,-0.8
O=C(CCn1c(=O)oc2ccccc21)N(Cc1ccccc1)c1ccccc1,0.3,1.6,0.5,-7.7,73.4*,2.5
Cc1nc2ccc(Cl)cc2nc(C)c1=NO,nt,2.3,nt,nt,nt,nt
CC(=NNC(=O)CNC(=O)c1cccs1)c1ccc(Cl)c(Cl)c1,nt,5.9,nt,nt,nt,nt
O=C(Cn1[nH]c(=O)c2ccccc2c1=O)NC1CCCCCC1,-0.3,-1.0,-4.8,7.0,77.8*,3.6
O=C(O)CN1C(=O)/C(=C\c2cc(Br)ccc2OCc2ccccc2F)SC1=S,0.0,24.1*,15.5,-36.2,-2.7,23.3
Cc1ccc(/C=C/C(=O)c2ccccc(=O)c2O)cc1C,-0.3,0.8,9.9,-5.2,75.4*,2.9
Cc1sc2nc(CSCC(=O)N(CCC#N)c3ccccc3)[nH]c(=O)c2c1C,0.4,-8.5,2.4,-6.8,64.1*,20.7
O=C(CN1CC(=O)Oc2ccccc21)OCC(=O)c1cccc(Br)c1,0.0,0.9,-1.4,-17.8,59.7*,0.4
O=[N+]([O-])c1cc(C=NN2CCOCC2)cs1,nt,6.5,nt,nt,nt,nt
CCN(CC)c1ccc(/C=N/N(c2ccccc2)c2ccccc2)c(O)c1,-0.8,nt,14.6,12.2,-10.5,-1.7
O=C(O)Cn1cc(/C=C/[N+](=O)[O-])c2ccccc21,-0.2,0.0,2.9,-6.2,2.4,0.4
SMILES,aDG glyco up,UCH37 DUB inh,Beta2AR agonist,PfGluPho inh,Cardio protect,HKDC1 inhibitor
COc1ccc(OC)c(C=NNC(=O)c2[nH]nc3c2CCc2ccccc2-3)c1,nt,-283.7,nt,nt,nt,nt
O=c1c2ccccc2nc(-c2ccc(Cl)c(Cl)c2)n1O,0.4,nt,15.3,-19.3,62.6*,2.1
COc1ccc(N(CC(=O)Nc2cccc(C(C)=O)c2)S(=O)(=O)c2ccc(NC(C)=O)cc2)cc1,-0.2,3.1,5.7,-5.2,73.0*,4.7
O=C1Nc2ccc(Br)cc2/C1=C/C(=O)c1ccc2c(c1)OCO2,-0.2,3.2,54.7*,22.5,-11.1,18.3
COc1ccc2cc(C=NNC(=O)c3c(Cl)cnn3C)c(Cl)nc2c1,nt,-2.9,nt,nt,nt,nt
COc1cccc(C2=N/C(=C\N(C)C)C(=O)O2)c1,-0.2,25.0*,-1.3,-10.5,-7.3,-2.5
Cc1ccc(S(=O)(=O)NN=Cc2cc(Br)c(C)o2)cc1,nt,5.4,nt,nt,nt,nt
CC(C)=CCC/C(C)=C/CCC(C)=NO,nt,2.7,nt,nt,nt,nt
O=C(Cn1[nH]c(=O)c2ccccc2c1=O)NC1CCN(Cc2ccccc2)CC1,-0.3,4.0,1.1,12.7,70.5*,-7.2
Cc1cccc(OCC(=O)NC(=S)NNC(=O)c2ccncc2)c1,0.2,nt,-1.0,77.0*,-3.5,-5.9
Cc1[nH]n(-c2ccccc2)c(=O)c1C=NO,nt,2.2,nt,nt,nt,nt
O=C(NN=Cc1ccc(O)c(O)c1)NN=Cc1ccc(O)c(O)c1,nt,5.9,nt,nt,nt,nt
CC1CC(=N/N=C2/NC(=O)CS2)CC(C)(C)C1 (stereo not given),nt,1.1,nt,nt,nt,nt
Nc1ncnc2[nH]c(=S)[nH]c12,0.1,-0.8,-4.2,28.9,2.0,-9.8
CN(CC(=O)Nc1ccccc1C(F)(F)F)C(=O)CCc1nc2ccccc2c(=O)[nH]1,-0.1,3.5,-0.2,2.5,21.2,-2.0
COc1cc([N+](=O)[O-])cc(/C=C2/SC(=S)N(Cc3ccccc3)C2=O)c1O,0.0,20.6*,-20.3,14.0,-21.1,13.9
C=C(C)COc1ccc(-c2ncnc(C(F)(F)F)c2-c2ccccc2)c(O)c1,0.0,3.5,-6.3,25.5,-11.5,1.5
COc1ccccc1CC(=O)N(Cc1ccccc1)c1ccc(C)cc1,0.0,-2.6,-3.4,-18.0,-1.4,4.8
COc1ccc(C(=O)/C=C/C(=O)N(CC(=O)NCCC(C)C)Cc2cccs2)c(O)c1,-0.2,-2.8,119.7*,-5.6,-24.9,-1.7
Cc1cccc(NCc2ccc(O)c3ncccc23)c1,0.1,-3.1,9.2,18.4,58.2*,0.5
CC(=NNS(=O)(=O)c1ccc(Cl)cc1)c1cccc(NC(=O)c2ccc(Cl)cc2Cl)c1,nt,0.8,nt,nt,nt,nt
Cc1ccc(C(=O)COC(=O)CNC(=O)COc2ccccc2C)cc1C,-0.1,-0.8,11.0,2.8,-0.1,0.2
CCCCCCCC[n+]1cccc(C(=O)N(CC)CC)c1,-0.1,0.8,-6.0,-10.6,-1.8,-12.0
CCCc1cc(=O)oc2c(CNc3ccc(OCC)cc3)c(O)ccc12,0.0,-186.5,1.3,18.9,59.4*,15.2
O=S(=O)(O)c1cc(O)ccc1O,0.3,-1.6,0.1,15.9,-2.6,1.5
COc1ccc(N(CC(=O)Nc2ccc3c(c2)OCO3)S(=O)(=O)c2ccccc2)cc1OC,0.1,-2.0,-0.9,25.9,11.7,-0.6
CC(Nc1cc(N2CCCC2)ccc1[N+](=O)[O-])c1ccccc1 (stereo not given),-0.4,5.4,5.4,11.5,-17.2,-3.9
COc1ccc(C=NNC(=O)c2cccc(S(=O)(=O)N3CCCC3)c2)cc1O,nt,8.3,nt,nt,nt,nt
